Experimental data: ChEMBL document CHEMBL2021852 (ACS Med Chem Lett, 2011)
pIC50: −log10 of the molar value.

Key:
[1] = AUC (0 to t) in rat at 8 mg/kg, po; format: ADME, organism-based; set-up: dose 8 mg/kg, route oral; details: plasma
Procedure, shortened: (§1)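 Compounds were dosed as fumarate salts in separate intravenous and oral arms. Oral AUC(0–t), IV half-life, IV clearance, Vss and oral bioavailability (F) were derived from the plasma levels.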

[2] = AUC (0 to t) in cynomolgus monkey at 1 mg/kg, po; format: ADME, organism-based, Macaca fascicularis; set-up: dose 1 mg/kg, route oral; details: plasma; procedure, shortened: as §1
[3] = Half life in rat at 1.6 mg/kg, iv; format: ADME, organism-based; set-up: dose 1.6 mg/kg, route intravenous; details: in vivo; procedure, shortened: as §1
[4] = Half life in cynomolgus monkey at 1 mg/kg, iv; format: ADME, organism-based, Macaca fascicularis; set-up: dose 1 mg/kg, route intravenous; details: in vivo; procedure, shortened: as §1
[5] = Clearance in rat at 1.6 mg/kg, iv; format: ADME, organism-based; set-up: dose 1.6 mg/kg, route intravenous; details: in vivo; procedure, shortened: as §1
[6] = Volume of distribution at steady state in rat at 1.6 mg/kg, iv and 8 mg/kg, po; format: ADME, organism-based; details: in vivo, read-out: Vdss; procedure, shortened: as §1
[7] = Volume of distribution at steady state in cynomolgus monkey at 1 mg/kg, iv and 1 mg/kg, po; format: ADME, organism-based, Macaca fascicularis; details: in vivo, read-out: Vdss; procedure, shortened: as §1
[8] = Oral bioavailability in rat at 8 mg/kg; format: ADME, organism-based; details: in vivo
Procedure, shortened: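 Rats given compound as the fumarate salt, intravenously and by mouth in separate arms. Oral AUC(0–t), IV half-life, IV clearance, Vss and F were tabulated. The oral dose was 8.0 mg/kg, paired with an IV dose of 1.6 mg/kg.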

[9] = Oral bioavailability in cynomolgus monkey at 1 mg/kg; format: ADME, organism-based, Macaca fascicularis; details: in vivo; procedure, shortened: as §1
[10] = AUC (0 to t) in rat at 8.2 mg/kg, po; format: ADME, organism-based; set-up: dose 8.2 mg/kg, route oral; details: plasma; procedure, shortened: as §1
[11] = AUC (0 to t) in cynomolgus monkey at 2 mg/kg, po; format: ADME, organism-based, Macaca fascicularis; set-up: dose 2 mg/kg, route oral; details: plasma; procedure, shortened: as §1
[12] = Half life in rat at […], iv; format: ADME, organism-based; set-up: dose 1.5 mg/kg, route intravenous; details: in vivo
[13] = Clearance in rat at […], iv; format: ADME, organism-based; set-up: dose 1.5 mg/kg, route intravenous; details: in vivo
[14] = Clearance in cynomolgus monkey at 1 mg/kg, iv; format: ADME, organism-based, Macaca fascicularis; set-up: dose 1 mg/kg, route intravenous; details: in vivo; procedure, shortened: as §1
[15] = Volume of distribution at steady state in rat at […], iv and 8.2 mg/kg, po; format: ADME, organism-based; details: in vivo, read-out: Vdss
[16] = Volume of distribution at steady state in cynomolgus monkey at 1 mg/kg, iv and 2 mg/kg, po; format: ADME, organism-based, Macaca fascicularis; details: in vivo, read-out: Vdss; procedure, shortened: as §1
[17] = Oral bioavailability in rat at 8.2 mg/kg; format: ADME, organism-based; details: in vivo; procedure, shortened: as §1
[18] = Oral bioavailability in cynomolgus monkey at 2 mg/kg; format: ADME, organism-based, Macaca fascicularis; details: in vivo; procedure, shortened: as §1
[19] = Volume of distribution at steady state in rat at 1.6 mg/kg, iv and 8.2 mg/kg, po; format: ADME, organism-based; details: in vivo, read-out: Vdss; procedure, shortened: as §1
Renin [20] = target: T1, Renin (Homo sapiens, UniProt P00797); experiment: Inhibition of human recombinant renin using DABCYL-gamma-Abu-Ile-His-Pro-Phe-His-Leu-Val-Ile-His-Thr-EDANS as substrate for 60 mins by fluorimetry
T1 sequence (P00797 whole entry): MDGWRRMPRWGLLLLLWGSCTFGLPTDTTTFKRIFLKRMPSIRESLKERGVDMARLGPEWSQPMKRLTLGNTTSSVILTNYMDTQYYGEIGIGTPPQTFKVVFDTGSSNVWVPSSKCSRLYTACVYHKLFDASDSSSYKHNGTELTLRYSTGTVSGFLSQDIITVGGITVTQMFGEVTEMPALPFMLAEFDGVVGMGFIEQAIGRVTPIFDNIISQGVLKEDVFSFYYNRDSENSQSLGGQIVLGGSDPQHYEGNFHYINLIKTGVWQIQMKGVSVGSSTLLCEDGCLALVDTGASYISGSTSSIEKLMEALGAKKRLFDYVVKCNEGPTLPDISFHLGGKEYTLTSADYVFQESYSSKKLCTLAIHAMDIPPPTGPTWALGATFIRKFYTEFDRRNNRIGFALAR
Procedure, shortened: (§2)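 Purified recombinant human renin measured in buffer; each value is the average of at least two replicates.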

Renin [21] = target: T1, Renin; experiment: Inhibition of renin in human plasma assessed as formation of angiotensin1 product after 90 mins by competitive radioimmunoassay
Procedure, shortened: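 IC50 for renin inhibition determined in the presence of human plasma; each value is the average of at least two replicates.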

Renin [22] = target: T1, Renin; experiment: Inhibition of human recombinant renin using H-Asp-Arg-Val-Tyr-Ile-His-Pro-Phe-His-Leu-Val-Ile-His-Asn-OH as substrate assessed as formation of angiotensin1 product after 2 hrs by competive radioimmunoassay; procedure, shortened: as §2
Cytochrome P450 3A4 = Cytochrome P450 3A4 (Homo sapiens, UniProt P08684); experiment: Inhibition of CYP3A4 using testosterone as substrate in human liver microsome for 20 mins by HPLC analysis; format: ADME, microsomes
Cytochrome P450 3A4, sequence (P08684 whole entry): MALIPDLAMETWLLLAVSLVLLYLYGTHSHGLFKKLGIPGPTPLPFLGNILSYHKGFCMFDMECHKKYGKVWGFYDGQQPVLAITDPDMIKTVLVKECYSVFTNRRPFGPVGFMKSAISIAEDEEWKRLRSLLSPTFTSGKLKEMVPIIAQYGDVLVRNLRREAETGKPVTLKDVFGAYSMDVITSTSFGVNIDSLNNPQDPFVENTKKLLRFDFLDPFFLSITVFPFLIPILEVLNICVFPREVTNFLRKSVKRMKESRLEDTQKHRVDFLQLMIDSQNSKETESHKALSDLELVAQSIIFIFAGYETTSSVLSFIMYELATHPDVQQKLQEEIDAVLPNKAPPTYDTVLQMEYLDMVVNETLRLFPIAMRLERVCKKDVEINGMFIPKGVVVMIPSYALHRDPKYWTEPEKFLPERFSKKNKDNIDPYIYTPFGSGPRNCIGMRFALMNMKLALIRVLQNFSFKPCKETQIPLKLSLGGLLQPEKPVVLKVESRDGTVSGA
Procedure, shortened: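 CYP3A4 inhibition measured in human liver microsomes; IC50 is the average of at least two replicates.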

[23] = AUC (0 to t) in dog at 1 mg/kg, po; format: ADME, organism-based, Canis lupus familiaris; set-up: dose 1 mg/kg, route oral; details: plasma; procedure, shortened: as §1
[24] = Half life in rat at 2 mg/kg, iv; format: ADME, organism-based; set-up: dose 2 mg/kg, route intravenous; details: in vivo; procedure, shortened: as §1
[25] = Half life in dog at 0.5 mg/kg, iv; format: ADME, organism-based, Canis lupus familiaris; set-up: dose 0.5 mg/kg, route intravenous; details: in vivo; procedure, shortened: as §1
[26] = Clearance in rat at 2 mg/kg, iv; format: ADME, organism-based; set-up: dose 2 mg/kg, route intravenous; details: in vivo; procedure, shortened: as §1
[27] = Clearance in dog at 0.5 mg/kg, iv; format: ADME, organism-based, Canis lupus familiaris; set-up: dose 0.5 mg/kg, route intravenous; details: in vivo; procedure, shortened: as §1
[28] = Volume of distribution at steady state in rat at 2 mg/kg, iv and 10 mg/kg, po; format: ADME, organism-based; details: in vivo, read-out: Vdss; procedure, shortened: as §1
[29] = Volume of distribution at steady state in dog at 0.5 mg/kg, iv and 1 mg/kg, po; format: ADME, organism-based, Canis lupus familiaris; details: in vivo, read-out: Vdss; procedure, shortened: as §1
[30] = Oral bioavailability in dog at 1 mg/kg; format: ADME, organism-based, Canis lupus familiaris; details: in vivo; procedure, shortened: as §1
[31] = AUC (0 to t) in rat at 4 mg/kg, po; format: ADME, organism-based; set-up: dose 4 mg/kg, route oral; details: plasma; procedure, shortened: as §1
[32] = Half life in rat at 0.8 mg/kg, iv; format: ADME, organism-based; set-up: dose 0.8 mg/kg, route intravenous; details: in vivo; procedure, shortened: as §1
[33] = Clearance in rat at 0.8 mg/kg, iv; format: ADME, organism-based; set-up: dose 0.8 mg/kg, route intravenous; details: in vivo; procedure, shortened: as §1
[34] = Volume of distribution at steady state in rat at 0.8 mg/kg, iv and 4 mg/kg, po; format: ADME, organism-based; details: in vivo, read-out: Vdss; procedure, shortened: as §1
[35] = Oral bioavailability in rat at 4 mg/kg; format: ADME, organism-based; details: in vivo; procedure, shortened: as §1

SMILES: CNC[C@H](CC1CCCCC1)NC(=O)N1CCC[C@@H]([C@@H](OCCNC(=O)OC)c2cccc(Cl)c2)C1.O=C(O)/C=C/C(=O)O
- AUC(0-t) [1]: 301 ng·h/mL
- AUC(0-t) [2]: 130 ng·h/mL
- half-life [3]: 972 min
- half-life [4]: 1400 min
- clearance [5]: 36 mL/min/kg
- Vd [6]: 19 L/kg
- Vd [7]: 9.8 L/kg
- bioavailability [8]: 9.4%
- bioavailability [9]: 9.9%

SMILES: CNC[C@H](C[C@H]1CCCOC1)NC(=O)N1CCC[C@@H]([C@@H](OCCNC(=O)OC)c2cccc(Cl)c2)C1.O=C(O)/C=C/C(=O)O
- AUC(0-t) [10]: 167 ng·h/mL
- AUC(0-t) [11]: 172 ng·h/mL
- half-life [12]: 1100 min
- half-life [4]: 840 min
- clearance [13]: 48 mL/min/kg
- clearance [14]: 9.5 mL/min/kg
- Vd [15]: 39 L/kg
- Vd [16]: 5 L/kg
- bioavailability [17]: 7.5%
- bioavailability [18]: 5.3%

SMILES: CNC[C@H](CC1CCCCC1)NC(=O)N1CCC[C@@H]([C@@](O)(CCCCOC)c2cccc(Cl)c2F)C1.O=C(O)/C=C/C(=O)O
- AUC(0-t) [10]: 226 ng·h/mL
- half-life [3]: 954 min
- clearance [5]: 30 mL/min/kg
- Vd [19]: 16 L/kg
- bioavailability [17]: 5.5%

SMILES: CNC[C@H](CC1CCCCC1)NC(=O)N1CCC[C@@H]([C@@](O)(CCCCOC)c2cccc(Cl)c2F)C1
- pIC50 (Renin [20]): 9.14
- pIC50 (Renin [21]): 8.03

SMILES: CNC[C@@H](NC(=O)N1CCC[C@@H]([C@@H](OCCNC(=O)OC)c2cccc(Cl)c2)C1)[C@@H](O)C1CCCCC1
- pIC50 (Renin [20]): 9.48
- pIC50 (Renin [22]): 9.82
- pIC50 (Renin [21]): 8.97
- pIC50 (Cytochrome P450 3A4): 5.15

SMILES: CN[C@H](CNC(=O)N1CCC[C@@H]([C@@H](OCCNC(=O)OC)c2cccc(Cl)c2)C1)C[C@H]1CCCOC1.O=C(O)/C=C/C(=O)O
- AUC(0-t) [11]: 404 ng·h/mL
- AUC(0-t) [23]: 484 ng·h/mL
- half-life [24]: 438 min
- half-life [4]: 738 min
- half-life [25]: 594 min
- clearance [26]: 128 mL/min/kg
- clearance [14]: 29.6 mL/min/kg
- clearance [27]: 12.9 mL/min/kg
- Vd [28]: 38 L/kg
- Vd [16]: 4.7 L/kg
- Vd [29]: 4 L/kg
- bioavailability [18]: 18%
- bioavailability [30]: 41%

SMILES: CNC[C@H](CC1CCCCC1)NC(=O)N1CCC[C@@H]([C@@H](OCCNC(=O)OC)c2cccc(Cl)c2)C1
- pIC50 (Cytochrome P450 3A4): 5.34

SMILES: COCCCC[C@@](O)(c1cccc(Cl)c1F)[C@@H]1CCCN(C(=O)NC[C@@H](N)CC2CCCCC2)C1.O=C(O)/C=C/C(=O)O
- AUC(0-t) [31]: 269 ng·h/mL
- half-life [32]: 2.12 days
- clearance [33]: 47 mL/min/kg
- Vd [34]: 101 L/kg
- bioavailability [35]: 29.5%
